Results: paper PMC7357868 (ACS chemical biology, 2019)

Key:
[1] = target: T1, hpol η binding to primer-template DNA (Homo sapiens, UniProt Q9Y253); test: Fluorescence anisotropy DNA binding assay; conditions: inhibitor concentration near the IC50 for pol activity; 2 nM FAM-labeled p/t-DNA
T1 sequence (Q9Y253 1-437): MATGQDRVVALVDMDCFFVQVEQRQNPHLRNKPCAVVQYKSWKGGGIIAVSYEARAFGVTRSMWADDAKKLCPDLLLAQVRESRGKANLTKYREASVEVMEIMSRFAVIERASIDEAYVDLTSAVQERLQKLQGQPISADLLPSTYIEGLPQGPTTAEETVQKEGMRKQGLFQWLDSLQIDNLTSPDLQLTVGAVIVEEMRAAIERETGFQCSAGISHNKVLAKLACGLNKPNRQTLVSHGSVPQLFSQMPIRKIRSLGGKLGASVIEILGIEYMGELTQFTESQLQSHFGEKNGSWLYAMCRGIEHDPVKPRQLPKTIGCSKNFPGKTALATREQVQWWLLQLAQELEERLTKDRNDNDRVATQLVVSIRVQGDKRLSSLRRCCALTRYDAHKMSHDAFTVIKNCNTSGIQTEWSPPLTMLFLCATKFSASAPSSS

[2] = system: hpol κ-proficient HAP-1 cells; test: Clonogenic survival assay; assay type: cell-based, human
[3] = system: hpol κ-proficient HAP-1 cells; test: Alkaline comet assay; assay type: cell-based, human
Outline: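 100 000 HAP-1 cells per well, test compound 0.5 μM alone or with alkylating agent (100 μM), 1 h; DMSO control. Cells embedded in low-melting agarose (200–300 per well), lysed 1 h, alkaline unwinding (200 mM NaOH, 1 mM EDTA) 20 min RT, electrophoresis 21 V, 30 min, 4 °C, SYBR Gold stain. Read-out is % DNA in tail per cell; ≥20 cells per replicate, three biological replicates, mean ±SD.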

hpol κ = target: T2, hpol κ (Homo sapiens, UniProt Q9UBT6); test: HPG chemical footprinting with LC-MS; conditions: 10 μM hpol κ, IAG-10 20 and 100 μM, 500 μM HPG
T2 sequence (Q9UBT6 19-526): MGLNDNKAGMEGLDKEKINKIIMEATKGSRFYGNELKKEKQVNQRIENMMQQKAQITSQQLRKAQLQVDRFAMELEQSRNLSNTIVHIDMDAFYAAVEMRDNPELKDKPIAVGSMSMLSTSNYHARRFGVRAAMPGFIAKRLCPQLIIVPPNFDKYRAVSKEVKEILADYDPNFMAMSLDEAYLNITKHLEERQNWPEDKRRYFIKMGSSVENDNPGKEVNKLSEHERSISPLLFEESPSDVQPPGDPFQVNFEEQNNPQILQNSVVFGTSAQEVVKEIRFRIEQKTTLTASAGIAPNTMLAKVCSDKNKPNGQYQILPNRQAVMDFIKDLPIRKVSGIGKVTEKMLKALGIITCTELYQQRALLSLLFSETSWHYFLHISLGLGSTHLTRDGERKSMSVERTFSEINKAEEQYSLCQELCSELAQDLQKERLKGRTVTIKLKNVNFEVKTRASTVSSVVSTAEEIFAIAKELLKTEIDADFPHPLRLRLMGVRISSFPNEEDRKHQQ

hpol λ = target: T3, hpol λ (Homo sapiens, UniProt Q9UGP5); test: TAMRA strand-displacement selectivity assay, X-family pol; assay type: biochemical; conditions: 10 μM IAG-10, 10 nM hpol λ
T3 sequence (Q9UGP5 251-575 limits assumed): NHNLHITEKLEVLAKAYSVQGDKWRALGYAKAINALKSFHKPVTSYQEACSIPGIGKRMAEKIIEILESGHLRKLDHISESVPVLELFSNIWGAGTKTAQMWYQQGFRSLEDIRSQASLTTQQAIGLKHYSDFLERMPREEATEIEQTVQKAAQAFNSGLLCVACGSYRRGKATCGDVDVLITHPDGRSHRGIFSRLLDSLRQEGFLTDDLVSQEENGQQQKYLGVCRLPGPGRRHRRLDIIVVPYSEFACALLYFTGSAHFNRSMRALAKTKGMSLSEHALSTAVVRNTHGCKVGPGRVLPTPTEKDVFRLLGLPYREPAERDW

pol Dpo1 = target: T4, pol Dpo1 (Saccharolobus solfataricus, UniProt P26811); test: TAMRA strand-displacement selectivity assay, B-family pol; assay type: biochemical, Sulfolobus solfataricus; conditions: 10 μM IAG-10, 25 nM Dpo1
T4 sequence (P26811 1-882): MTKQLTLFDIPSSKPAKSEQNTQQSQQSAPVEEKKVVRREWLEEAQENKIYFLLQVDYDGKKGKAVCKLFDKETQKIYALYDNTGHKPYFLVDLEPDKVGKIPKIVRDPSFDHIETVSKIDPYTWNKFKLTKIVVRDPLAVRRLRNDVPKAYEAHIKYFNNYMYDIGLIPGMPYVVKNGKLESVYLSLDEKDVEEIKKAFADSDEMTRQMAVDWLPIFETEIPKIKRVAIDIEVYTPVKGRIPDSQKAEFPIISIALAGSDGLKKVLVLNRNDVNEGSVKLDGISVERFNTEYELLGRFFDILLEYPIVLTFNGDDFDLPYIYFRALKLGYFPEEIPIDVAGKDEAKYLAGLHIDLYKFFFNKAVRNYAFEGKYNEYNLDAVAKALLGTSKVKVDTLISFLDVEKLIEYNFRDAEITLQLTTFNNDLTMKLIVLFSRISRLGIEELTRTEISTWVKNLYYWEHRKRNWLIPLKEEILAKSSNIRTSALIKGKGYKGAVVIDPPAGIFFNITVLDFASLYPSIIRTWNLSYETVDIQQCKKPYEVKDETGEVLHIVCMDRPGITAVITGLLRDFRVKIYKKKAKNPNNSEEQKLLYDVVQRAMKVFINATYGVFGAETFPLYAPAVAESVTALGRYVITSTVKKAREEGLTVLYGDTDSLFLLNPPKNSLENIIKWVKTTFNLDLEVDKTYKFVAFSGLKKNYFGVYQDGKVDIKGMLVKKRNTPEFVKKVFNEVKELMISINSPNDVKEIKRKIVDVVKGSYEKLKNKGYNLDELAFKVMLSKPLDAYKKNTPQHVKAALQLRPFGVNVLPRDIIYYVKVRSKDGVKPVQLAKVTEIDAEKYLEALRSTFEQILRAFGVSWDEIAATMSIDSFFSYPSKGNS

## Cl.[H]/N=C(\N)NN=Cc1cn(C(=O)c2cccc3ccccc23)c2ccc(Cl)cc12 [IAG-10, (E)-2-((1-(1-naphthoyl)-5-chloro-1H-indol-3-yl)-methylene)hydrazine-1-carboximidamide hydrochloride]
[1]
  increase in the Kd,DNA: 20–30%
[2]; 0.5 μM IAG-10 alone
  colony formation: does not impair colony formation
[2]; 250 μM TMZ + 0.5 μM IAG-10 cotreatment, 1 h, 10 days culture
  colonies formed relative to untreated cells: ~ 40%
[3]; 0.5 μM IAG-10 alone, 1 h
  DNA damage (% DNA in tail) compared to control: approximately twofold
[3]; 100 μM TMZ + 0.5 μM IAG-10, compared with TMZ alone
  DNA damage (% DNA in tail): increased even further
Hpol κ
  change in the fraction of HPG-modified peptides containing Arg48: large increase
  decrease in the fraction of HPG-modified peptides (Arg145, Arg149, Arg505): > 50%
Hpol λ
  polymerase activity in presence of compound: only hpol κ activity was inhibited
Pol Dpo1
  polymerase activity in presence of compound: only hpol κ activity was inhibited
